The target of test [1] is T1, DNA (cytosine-5)-methyltransferase 1 (Homo sapiens, UniProt P26358). In words: Inhibition of human recombinant DNMT1 expressed in Sf9 cells assessed as remaining activity at 2 mM after 3 hrs by scintillation counting in presence of [3H]S-adenosyl methionine. In outline:
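Single-point screen at 2 mM (compounds in DMSO, DMSO control) against 500 nM Sf9-expressed human DNMT1, hemimethylated oligo 0.4 μM, 0.7 μM [3H]AdoMet, pH 7.5 Tris buffer, 37 °C for 3 h; filter-bound tritium counted. Relative enzyme activity (% of control) as mean of three measurements with SD; inhibition >20% scored positive.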

For test [2], the target named is T1, DNA (cytosine-5)-methyltransferase 1. In words: Inhibition of human recombinant DNMT1 expressed in Sf9 cells assessed as incorporation of [3H]S-adenosyl methionine into hemimethylated oligonucleotide substrate after 3 hrs by scintillation counting.
Test [3] has as its system HCT-116. In words: Antiproliferative activity against human HCT116 cells assessed as growth inhibition by measuring proliferation rate after 72 hrs by trypan blue staining. It counts as functional, cell-based. In outline: (§1)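 HCT116 colon carcinoma cells incubated 72 h with test compound at 300, 500 and 750 μM, azacytidine 1 μM as positive control, DMSO alone as control.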

Test [4] relates to HCT-116. In words: Antiproliferative activity against human HCT116 cells assessed as growth inhibition by measuring doubling time after 72 hrs by trypan blue staining. It counts as functional, cell-based. In outline: as §1
Test [5] addresses T1, DNA (cytosine-5)-methyltransferase 1. In words: Competitive inhibition of human recombinant DNMT1 expressed in Sf9 cells using [3H]S-adenosyl methionine as substrate at 150 uM after 1 hr by scintillation counting. In outline: (§2)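 Mode-of-inhibition assay: standard DNMT1 filter assay (500 nM enzyme) modified with inhibitor fixed at 150 μM and 1 h at 37 °C; either [3H]SAM or the oligo substrate concentration increased while the other held. Activity with inhibitor under standard conditions set as 100% inhibition; curves interpreted by the Lai and Wu model.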

Test [6] shares this target. In words: Non-competitive inhibition of human recombinant DNMT1 expressed in Sf9 cells using oligonucleotide as substrate after 1 hr by scintillation counting. In outline:
as §2

Test [7] concerns HCT-116. Description: Antiproliferative activity against human HCT116 cells after 72 hrs by trypan blue staining. In kind it is functional. As to conditions: HCT-116, 72 h. In outline: as §1
In test [8] the target is T1, DNA (cytosine-5)-methyltransferase 1. In words: Selectivity ratio of IC50 for procaine to compound for human recombinant DNMT1 expressed in Sf9 cells assessed as incorporation of [3H]S-adenosyl methionine into hemimethylated oligonucleotide substrate after 3 hrs by scintillation counting.

Calls of active or inactive are those of the source. The rule behind the calls is not given here.

T1 sequence (P26358 whole entry): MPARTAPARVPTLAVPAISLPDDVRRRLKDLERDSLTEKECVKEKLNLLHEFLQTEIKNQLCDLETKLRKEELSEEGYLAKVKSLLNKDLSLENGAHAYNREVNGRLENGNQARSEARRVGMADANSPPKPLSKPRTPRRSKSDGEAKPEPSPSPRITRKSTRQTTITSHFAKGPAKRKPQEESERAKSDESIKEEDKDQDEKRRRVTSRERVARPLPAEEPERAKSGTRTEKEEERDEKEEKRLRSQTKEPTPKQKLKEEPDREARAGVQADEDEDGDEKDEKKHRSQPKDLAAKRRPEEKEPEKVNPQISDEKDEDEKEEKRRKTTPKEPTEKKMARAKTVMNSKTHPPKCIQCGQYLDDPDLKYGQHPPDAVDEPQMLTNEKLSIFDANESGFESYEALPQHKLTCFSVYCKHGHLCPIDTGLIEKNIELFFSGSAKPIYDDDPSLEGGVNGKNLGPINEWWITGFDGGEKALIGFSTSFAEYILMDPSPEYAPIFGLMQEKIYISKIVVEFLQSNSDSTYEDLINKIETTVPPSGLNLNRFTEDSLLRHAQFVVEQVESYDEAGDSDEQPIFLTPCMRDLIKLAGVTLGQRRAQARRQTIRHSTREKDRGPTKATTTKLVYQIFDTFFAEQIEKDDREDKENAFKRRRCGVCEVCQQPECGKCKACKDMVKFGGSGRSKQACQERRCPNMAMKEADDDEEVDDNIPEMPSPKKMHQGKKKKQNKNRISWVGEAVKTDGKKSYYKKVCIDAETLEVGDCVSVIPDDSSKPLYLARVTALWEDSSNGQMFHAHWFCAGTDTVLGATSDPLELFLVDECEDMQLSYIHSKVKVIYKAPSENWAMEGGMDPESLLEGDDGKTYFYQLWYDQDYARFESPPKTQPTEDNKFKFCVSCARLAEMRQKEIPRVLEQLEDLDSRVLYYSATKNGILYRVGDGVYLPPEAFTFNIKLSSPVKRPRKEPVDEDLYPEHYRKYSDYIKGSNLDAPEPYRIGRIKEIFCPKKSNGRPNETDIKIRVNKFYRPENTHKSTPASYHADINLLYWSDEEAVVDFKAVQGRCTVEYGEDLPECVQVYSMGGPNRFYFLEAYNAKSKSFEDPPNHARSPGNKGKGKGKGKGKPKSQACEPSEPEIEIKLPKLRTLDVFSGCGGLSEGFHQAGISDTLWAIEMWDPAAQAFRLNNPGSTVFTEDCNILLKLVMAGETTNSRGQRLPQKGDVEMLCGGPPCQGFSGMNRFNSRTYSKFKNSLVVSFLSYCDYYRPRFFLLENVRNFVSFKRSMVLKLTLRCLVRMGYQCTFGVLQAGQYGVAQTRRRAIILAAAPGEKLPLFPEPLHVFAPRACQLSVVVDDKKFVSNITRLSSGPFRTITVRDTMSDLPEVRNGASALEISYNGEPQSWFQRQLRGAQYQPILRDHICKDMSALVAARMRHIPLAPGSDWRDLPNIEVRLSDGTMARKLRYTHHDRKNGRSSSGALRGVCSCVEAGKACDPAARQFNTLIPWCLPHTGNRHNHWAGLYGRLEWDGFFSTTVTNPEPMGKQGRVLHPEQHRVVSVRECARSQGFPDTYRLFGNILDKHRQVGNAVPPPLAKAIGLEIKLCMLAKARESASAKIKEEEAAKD

The term IC50 denotes the concentration that inhibits the measured activity by half. Turning to `CN1CC2ON=C(c3ccc(N)cc3)C2C1` (configuration not stated), the Activity in test [1] is 5.1%. Further, the half-inhibitory concentration (IC50) in test [2] turned out to be 570 µM.

With `COc1ccc(CC2=NOC3CN(C)CC23)cc1` (configuration not stated), in test [1], the Activity is 1.7%. Also, the concentration for half-maximal inhibition (IC50) in test [2] was determined as 1130 µM.

Consider `CN(C)CC1CC(Cc2ccc([N+](=O)[O-])cc2)=NO1` (configuration not stated), for which the Activity in test [1] came to 14.8%. For the same compound, the IC50 in test [2] was determined as 1600 µM.

As to `CN1CC2ON=C(Cc3ccc(N)cc3)C2C1` (configuration not stated), the Activity in test [1] was found to be 3.3%.

Take `CN(C)CC1CC(c2ccc(O)cc2)=NO1` (configuration not stated): in test [1], the Activity is 88%.

Turning to `O=[N+]([O-])c1ccc(C2=NC[C@H](CN3CCCC3)O2)cc1`, the “growth inhibition (GI)” value with HCT-116 [3] and in the test with HCT-116 [4] was “inactive” throughout.

On to `CN1CC2ON=C(Cc3ccccc3)C2C1` (configuration not stated), for which the Activity in test [1] was 84%.

For `CN(C)CC1CC(c2ccc(N)cc2)=NO1` (configuration not stated), the Activity in test [1] came out at 20.2%. The 50% inhibitory concentration (IC50) in test [2] was 270 µM.

For `COc1ccc(CC2=NOC(CN(C)C)C2)cc1` (configuration not stated), the result in test [1] was inactive.

On to `CN1CC2ON=C(c3ccc(O)cc3)C2C1` (configuration not stated), for which the result in test [1] was inactive.

`CN(C)CC1CC(Cc2ccccc2)=NO1` (configuration not stated): in test [1], the Activity stood at 17.1%.

Turning to `CN1CC2ON=C(c3ccc([N+](=O)[O-])cc3)C2C1` (configuration not stated), in test [1], the Activity is 34.9%.

With `CCN(CC)CCOC(=O)c1ccc(N)cc1`, the result in test [1] was inactive.

Consider `COc1ccc(C2=NOC3CN(C)CC23)cc1` (configuration not stated), for which the Activity in test [1] amounted to 95.6%.

With `CN(C)CC1CC(Cc2ccc(N)cc2)=NO1` (configuration not stated), in test [1], the Activity was determined as 28.3%.

In general, GI50 refers to the concentration at which growth is held to half of that of the control. Higher therefore signals less potent growth inhibition. Consider `CN(C)CC1CC(c2ccc([N+](=O)[O-])cc2)=NO1` (configuration not stated), for which the Activity in test [1] was 0.3%. For the same compound, the half-inhibitory concentration (IC50) in test [2] amounted to 150 µM. In addition, the inhibition result in test [5] and in test [6] was “Active” throughout. In addition, in the test on HCT-116 [7], it took 360 µM to inhibit growth by half (GI50). Further, the Ratio IC50 in test [8] was 10.

For the compound `CN1CC2ON=C(c3ccc(C(=O)O)cc3)C2C1` (configuration not stated), the outcome in test [1] was inactive.

Turning to `CN(C)CC1CC(c2ccccc2)=NO1` (configuration not stated), the outcome in test [1] was inactive.

For the compound `CN1CC2ON=C(Cc3ccc([N+](=O)[O-])cc3)C2C1` (configuration not stated), the Activity in test [1] came to 3.8%. Further, the IC50 in test [2] was 310 µM.

As to `CN1CC2ON=C(c3ccccc3)C2C1` (configuration not stated), in test [1], the outcome was inactive.

Consider `Nc1ncnc2c1ncn2[C@@H]1O[C@H](CSCC[C@H](N)C(=O)O)[C@@H](O)[C@H]1O`, for which the Activity in test [1] worked out at 0.5%.

On to `COc1ccc(C2=NOC(CN(C)C)C2)cc1` (configuration not stated), for which, in test [1], the Activity was found to be 3.3%.

`CN(C)CC1CC(c2ccc(C(=O)O)cc2)=NO1` (configuration not stated): in test [1], the Activity stood at 23%.

Regarding `Cc1ccc(S(=O)(=O)Oc2ccc(C3=NOC(CN(C)C)C3)cc2)cc1` (configuration not stated), the Activity in test [1] is 90.6%.

Turning to `O=C(O)[C@H](Cc1c[nH]c2ccccc12)N1C(=O)c2ccccc2C1=O`, in test [1], the outcome was inactive.

As for `Cc1ccc(S(=O)(=O)Oc2ccc(C3=NOC4CN(C)CC34)cc2)cc1` (configuration not stated), the Activity in test [1] turned out to be 18.6%.

The record behind these values is ChEMBL document CHEMBL1914404, “Synthesis and biochemical evaluation of δ(2)-isoxazoline derivatives as DNA methyltransferase 1 inhibitors” (J Med Chem, 2011).
